SIAE inh: blocks human sialic acid acetylesterase | AID 1053197 | Q9HAT2 | SIAE FP-Rh probe binding, fluorescence polarization | inhibition, % at 9.66 µM | 370,000 tested, 0.69% active;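 active means inhibition above a cutoff: mean of compounds within the control limits plus 3 SD of those, cut at about 17% in these data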
PRMT1 FP inh: PRMT1 (human) inhibition, primary screen; Q99873; recombinant PRMT1, activity-based probe fluorescence polarization; inhibition, % at 2.79 µM; 370,000 tested, 1.3% active;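 active means inhibition above about 21% made by adding two undisclosed values, limit read from the data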
HTRA1 inhibitor: HTRA1 (human) protease inhibition; 340,000 tested, 0.5% active; recombinant HTRA1, FP-rhodamine activity-based probe, fluorescence polarization; Q92743; AID 504803; inhibition, % at 5.96 µM; in the data active means inhibition above about 36%
Target sequence (Q92743 whole entry, looked up): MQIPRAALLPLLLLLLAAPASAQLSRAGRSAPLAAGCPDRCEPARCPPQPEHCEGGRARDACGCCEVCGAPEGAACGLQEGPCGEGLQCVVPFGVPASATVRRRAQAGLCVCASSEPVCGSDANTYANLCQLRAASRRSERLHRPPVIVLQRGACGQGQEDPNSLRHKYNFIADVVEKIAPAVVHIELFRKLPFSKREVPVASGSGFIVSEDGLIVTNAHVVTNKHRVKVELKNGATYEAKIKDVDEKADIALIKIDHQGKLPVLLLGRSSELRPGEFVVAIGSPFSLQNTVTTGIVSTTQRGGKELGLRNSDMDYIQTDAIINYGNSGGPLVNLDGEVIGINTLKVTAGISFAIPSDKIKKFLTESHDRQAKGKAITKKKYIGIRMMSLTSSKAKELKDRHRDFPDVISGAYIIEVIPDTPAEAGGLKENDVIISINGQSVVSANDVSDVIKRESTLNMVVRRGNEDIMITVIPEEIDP
mABHD4 FP: inhibitors of mouse ABHD4; Q8VD66; purified mABHD4, FP-Rh probe fluorescence polarization; inhibition, % at 8.92 µM; 370,000 tested, 0.54% active;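 active means inhibition exceeding the mean over every tested compound plus 3 SD, cut at about 30% in these data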
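Assay system: Wild-type mouse ABHD4 protein | Medium: HEPES pH 7.0 buffer, 150 mM NaCl, 0.01% Pluronic F-127 | Incubation: Enzyme–compound pre-incubation 45 min, then probe 60 min, both 25 °C | Technique: Fluorescence polarization with parallel and perpendicular emission, 525/598 nm | Evaluation: % inhibition of FP-Rh probe binding versus controls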
TCR CD3 inh: inhibitors of human TCR-CD3 interaction; 360,000 tested, 0.37% active; inhibition, % at 9.4 µM; TAMRA-labeled TCR probe fluorescence, biochemical; in the data active means inhibition above about 19%;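 further: recombinant mutant TCR 2C K166C tagged with TAMRA read by polarization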
mABHD4 conf: ABHD4 (mouse) inhibition, FP confirmation | shares compounds with mABHD4 FP | purified mABHD4, FP-Rh probe fluorescence polarization | 1,800 tested, 55% active | AID 720658 | inhibition, % at 8.92 µM;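 active means mean inhibition across replicates above the hit cutoff set in the primary screen, cut at about 30% in these data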
Numbers stand for hits. Hits are enriched below; roughly 2.6% of the tested compounds scored in any of these assays.

What do the screens show for `Cc1nn(-c2ccc(F)cc2)c2nc(N)c(C#N)c(-c3cccs3)c12`?
SIAE inh: inactive; PRMT1 FP inh: inactive; HTRA1 inhibitor: inactive; mABHD4 FP: inactive; TCR CD3 inh: inactive

What do the screens show for `O=C1C(=Cc2ccco2)C(=O)c2ccccc21`?
SIAE inh: inactive; PRMT1 FP inh: 35; HTRA1 inhibitor: inactive; mABHD4 FP: 35; TCR CD3 inh: inactive; mABHD4 conf: inactive

Results for CON(C)C(=O)/C=C/c1ccc([B-](F)(F)F)cc1 ?
SIAE inh: inactive; PRMT1 FP inh: inactive; HTRA1 inhibitor: inactive; mABHD4 FP: 41.5; TCR CD3 inh: inactive; mABHD4 conf: 46.9

How did O=C(CSc1nnc(COc2ccccc2)n1Cc1ccco1)Nc1ccc(OCc2ccccc2)cc1 do in these assays?
SIAE inh: inactive; PRMT1 FP inh: inactive; mABHD4 FP: inactive

Results for CC(Cl)C(=O)N1CCC(C(=O)NC2CCCc3ccccc32)CC1 (stereo not given) ?
SIAE inh: inactive; PRMT1 FP inh: inactive; mABHD4 FP: inactive

Results for Cc1nn(-c2cccc(Cl)c2)c2c1C(c1cccnc1)C(C#N)=C(N)O2 (stereo not given) ?
SIAE inh: inactive; PRMT1 FP inh: inactive; HTRA1 inhibitor: inactive; mABHD4 FP: 31; TCR CD3 inh: inactive; mABHD4 conf: inactive

How did COc1ccccc1N1CCN(CCCCOc2ccc(C)cc2C)CC1 do in these assays?
SIAE inh: inactive; PRMT1 FP inh: inactive; HTRA1 inhibitor: inactive; mABHD4 FP: 31; TCR CD3 inh: inactive; mABHD4 conf: inactive

What do the screens show for `CCNC(=S)NNC(=O)c1cnccn1`?
SIAE inh: inactive; PRMT1 FP inh: inactive; mABHD4 FP: 46; mABHD4 conf: 54

How did CCOC(=O)[C@]12CCCC=C1N(Cc1ccc(OC)cc1)C(=O)[C@@H]2CC(=O)N1CCCC1 do in these assays?
SIAE inh: inactive; PRMT1 FP inh: inactive; mABHD4 FP: inactive

How did O=C(NCc1ccco1)C1CCCN(S(=O)(=O)c2ccc([N+](=O)[O-])cc2)C1 (stereo not given) do in these assays?
SIAE inh: inactive; PRMT1 FP inh: inactive; mABHD4 FP: inactive

How did COc1ccc(Cl)c(CNC[C@H]2O[C@@H](n3cnc(C(N)=O)n3)[C@H](O)[C@@H]2O)c1 do in these assays?
SIAE inh: inactive; PRMT1 FP inh: inactive; HTRA1 inhibitor: inactive; mABHD4 FP: inactive; TCR CD3 inh: inactive

Results for Cc1cccc(Cc2c(C)nc3c(C(=O)N4CCN(Cc5ccc6c(c5)OCO6)CC4)cnn3c2C)c1 ?
SIAE inh: inactive; PRMT1 FP inh: inactive; HTRA1 inhibitor: inactive; mABHD4 FP: 36; TCR CD3 inh: inactive; mABHD4 conf: 38

What do the screens show for `CC(C)CCNC(=O)c1ccc2c(SCC(=O)O)c3c(nc2c1)CCC3`?
SIAE inh: inactive; PRMT1 FP inh: inactive; HTRA1 inhibitor: inactive; mABHD4 FP: 45.6; TCR CD3 inh: inactive; mABHD4 conf: inactive

What do the screens show for `CN1CCc2cccc3c2C1Cc1ccc(O)c(O)c1-3` (stereo not given)?
SIAE inh: inactive; PRMT1 FP inh: 47; HTRA1 inhibitor: inactive; mABHD4 FP: 53; TCR CD3 inh: inactive; mABHD4 conf: inactive

How did O=C(NC1CCCCN(Cc2cccc(C(F)(F)F)c2)C1=O)c1c(F)cccc1F (stereo not given) do in these assays?
SIAE inh: inactive; PRMT1 FP inh: inactive; mABHD4 FP: inactive

Results for CCOc1cc2c(c3c1C(c1ccccc1)N(S(=O)(=O)c1ccc(C)cc1)C3)C(=O)C=CC2=O (stereo not given) ?
SIAE inh: inactive; PRMT1 FP inh: inactive; mABHD4 FP: 48; TCR CD3 inh: inactive; mABHD4 conf: 60

How did COc1ccc(S(=O)(=O)NNC(=O)C(=O)NNc2ccccn2)cc1 do in these assays?
SIAE inh: inactive; PRMT1 FP inh: inactive; HTRA1 inhibitor: inactive; mABHD4 FP: 31.0; TCR CD3 inh: inactive; mABHD4 conf: inactive

How did C=CCn1c(SCC(=O)c2ccc(-c3ccccc3)cc2)nnc1-c1ccc(OC)cc1 do in these assays?
SIAE inh: inactive; PRMT1 FP inh: inactive; mABHD4 FP: inactive

How did Cc1cc(O)c(-c2cc(O)c(C)cc2O)cc1O do in these assays?
SIAE inh: inactive; PRMT1 FP inh: 87.5; HTRA1 inhibitor: inactive; mABHD4 FP: 32.0; TCR CD3 inh: inactive; mABHD4 conf: inactive

What do the screens show for `CCC[C@@H](CN1CCC[C@H]1CN1C(N)=NC[C@H]1CC(C)C)N1C[C@@H]([C@H](C)CC)N(CCc2ccc(Cl)c(Cl)c2)C1=N`?
SIAE inh: inactive; PRMT1 FP inh: inactive; HTRA1 inhibitor: inactive; mABHD4 FP: 38.2; TCR CD3 inh: inactive; mABHD4 conf: 34.1

What do the screens show for `Brc1ccc(-c2nn3c(-c4ccccc4)nnc3s2)cc1`?
SIAE inh: inactive; PRMT1 FP inh: inactive; mABHD4 FP: inactive

What do the screens show for `CCCCN1C(=O)/C(=C/C=C2\SCCN2C)SC1=S`?
SIAE inh: inactive; PRMT1 FP inh: inactive; HTRA1 inhibitor: inactive; mABHD4 FP: 32.8; TCR CD3 inh: inactive; mABHD4 conf: inactive

What do the screens show for `CNC[C@H](CC1CCCCC1)NC[C@H](Cc1ccccc1)NCCC12CC3CC(CC(C3)C1)C2`?
SIAE inh: inactive; PRMT1 FP inh: inactive; HTRA1 inhibitor: inactive; mABHD4 FP: 48; TCR CD3 inh: inactive; mABHD4 conf: 75

What do the screens show for `COc1cccc(Nc2ccc(C(=O)O)cc2[N+](=O)[O-])c1`?
SIAE inh: inactive; PRMT1 FP inh: inactive; HTRA1 inhibitor: inactive; mABHD4 FP: 35.8; TCR CD3 inh: inactive; mABHD4 conf: 47.0

Results for Cc1cc(C(=O)COC(=O)c2ccc[nH]c2=O)c(C)n1-c1ccccc1 ?
SIAE inh: inactive; PRMT1 FP inh: inactive; HTRA1 inhibitor: inactive; mABHD4 FP: inactive; TCR CD3 inh: inactive

What do the screens show for `F[B-](F)(F)COCc1ccccc1Br`?
SIAE inh: inactive; PRMT1 FP inh: inactive; HTRA1 inhibitor: inactive; mABHD4 FP: 80; TCR CD3 inh: inactive; mABHD4 conf: 70

Results for CC[C@@H](C)[C@@H]1CN([C@@H](C)CN2CCC[C@H]2CN2C(N)=NC[C@H]2CC(C)C)C(=N)N1CCc1ccc(Cl)c(Cl)c1 ?
SIAE inh: inactive; PRMT1 FP inh: inactive; HTRA1 inhibitor: inactive; mABHD4 FP: inactive; TCR CD3 inh: inactive

Results for CNS(=O)(=O)/C=C/c1ccccc1CCNC(=O)OC(C)(C)C ?
SIAE inh: inactive; PRMT1 FP inh: inactive; mABHD4 FP: inactive

What do the screens show for `COc1ccc(C(C(=O)N(C)C2CCCC2)N(Cc2ccc(F)cc2)C(=O)c2sccc2Cl)cc1OC` (stereo not given)?
SIAE inh: inactive; PRMT1 FP inh: inactive; mABHD4 FP: inactive

How did Fc1ccccc1N1CCN(c2nc(-c3cccs3)nc3ccccc23)CC1 do in these assays?
SIAE inh: inactive; PRMT1 FP inh: inactive; HTRA1 inhibitor: inactive; mABHD4 FP: 33; TCR CD3 inh: inactive; mABHD4 conf: inactive

What do the screens show for `C/C(O)=C\c1nc2ccccc2oc1=O`?
SIAE inh: inactive; PRMT1 FP inh: inactive; HTRA1 inhibitor: inactive; mABHD4 FP: 37.4; TCR CD3 inh: inactive; mABHD4 conf: inactive

Results for COc1ccc(CN(C)CC#Cc2ccccc2)c(OC)c1 ?
SIAE inh: inactive; PRMT1 FP inh: inactive; mABHD4 FP: inactive

Results for O=C(CC1SC2=NCCN2C1=O)Nc1ccccc1 (stereo not given) ?
SIAE inh: inactive; PRMT1 FP inh: inactive; HTRA1 inhibitor: inactive; mABHD4 FP: inactive; TCR CD3 inh: inactive

How did CC(C)(C)N(Cc1cn(Cc2ccccc2)nn1)S(=O)(=O)c1ccccc1Br do in these assays?
SIAE inh: inactive; PRMT1 FP inh: inactive; mABHD4 FP: inactive

Source: PubChem BioAssay
